Measurements taken from ChEMBL document CHEMBL3351896, “Small Molecule that Reverses Dexamethasone Resistance in T-cell Acute Lymphoblastic Leukemia (T-ALL)” (ACS Med Chem Lett, 2014).
Calls of active or inactive are those of the source. No cut-off for these calls is given here.

How the values were obtained:
CUTLL1 [1] = assay: Effect on ALYREF gene expression in human CUTLL1 cells in absence of 1 uM dexamethasone at 30 uM after 24 hrs by microarray method; format: functional, cell-based
Procedure, shortened: (§1)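 CUTLL1 T-ALL cells exposed 24 h to vehicle (DMSO), dexamethasone alone (1 μM), test agent alone (30 μM), or dexamethasone (1 μM) plus test agent (30 μM), in triplicate. Expression profiled by microarray. Leading-edge genes from GSEA were compared between the dexamethasone-plus-agent and dexamethasone-alone groups, using glucocorticoid-regulated gene sets from ALL patients on glucocorticoid therapy.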

[2] = target: Gamma-secretase (Homo sapiens) (UniProt Q96BI3+Q9NZ42+Q8WW43+P49768+Q92542+P49810); assay: Inhibition of gamma secretase in human CUTLL1 cells assessed as effect on NOTCH cleavage level at 25 uM after 24 hrs by Western blotting; format: cell-based
Procedure, shortened: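 Western blot of intracellular NOTCH (ICN) in CUTLL1 cells after 24 h exposure to compound alone or with 1 μM dexamethasone. The γ-secretase inhibitor Compound E (100 nM) plus dexamethasone was the reference treatment.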

CUTLL1 [3] = assay: Increase in GR expression in human CUTLL1 cells at < 25 uM after 24 hrs by RT-qPCR method; format: functional, cell-based
CUTLL1 [4] = assay: Effect on PFAS gene expression in human CUTLL1 cells in absence of 1 uM dexamethasone at 30 uM after 24 hrs by microarray method; format: functional, cell-based
Procedure, shortened: (§2)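 Human CUTLL1 T-ALL cells exposed for 24 h to vehicle (DMSO), dexamethasone alone (1 μM), test compound alone (30 μM), or dexamethasone 1 μM plus compound 30 μM, each in triplicate. Expression profiled by microarray. Glucocorticoid-regulated gene sets from ALL patients on glucocorticoid therapy scored by GSEA. Leading-edge genes compared between the combination and dexamethasone alone.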

CUTLL1 [5] = assay: Effect on MCM10 gene expression in human CUTLL1 cells in presence of 1 uM dexamethasone at 30 uM after 24 hrs by microarray method; format: functional, cell-based; procedure, shortened: as §1
CUTLL1 [6] = assay: Effect on BCCIP gene expression in human CUTLL1 cells in presence of 1 uM dexamethasone at 30 uM after 24 hrs by microarray method; format: functional, cell-based; procedure, shortened: as §1
CUTLL1 [7] = assay: Effect on TIPIN gene expression in human CUTLL1 cells in absence of 1 uM dexamethasone at 30 uM after 24 hrs by microarray method; format: functional, cell-based; procedure, shortened: as §2
CUTLL1 [8] = assay: Effect on NXT1 gene expression in human CUTLL1 cells in presence of 1 uM dexamethasone at 30 uM after 24 hrs by microarray method; format: functional, cell-based; procedure, shortened: as §1
CUTLL1 [9] = assay: Effect on PCNA gene expression in human CUTLL1 cells in absence of 1 uM dexamethasone at 30 uM after 24 hrs by microarray method; format: functional, cell-based; procedure, shortened: as §1
[10] = Growth inhibition of human CUTLL1 cells in presence of 1 uM dexamethasone after 48 hrs by alamar blue assay; format: functional, cell-based; settings: CUTLL1, 48 h
Procedure, shortened: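 CUTLL1 cells given compound alone or with dexamethasone 1 μM. Growth inhibition measured by alamar blue after 48 h.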

CUTLL1 [11] = assay: Effect on CDC25A gene expression in human CUTLL1 cells in presence of 1 uM dexamethasone at 30 uM after 24 hrs by microarray method; format: functional, cell-based; procedure, shortened: as §1
CUTLL1 [12] = assay: Effect on MCM10 gene expression in human CUTLL1 cells in absence of 1 uM dexamethasone at 30 uM after 24 hrs by microarray method; format: functional, cell-based; procedure, shortened: as §1
CUTLL1 [13] = assay: Growth inhibition of human CUTLL1 cells at 50 uM in presence of staurosporine after 48 hrs by alamar blue assay; format: functional, cell-based
CUTLL1 [14] = assay: Effect on RANBP1 gene expression in human CUTLL1 cells in presence of 1 uM dexamethasone at 30 uM after 24 hrs by microarray method; format: functional, cell-based; procedure, shortened: as §2
CUTLL1 [15] = assay: Effect on HELLS gene expression in human CUTLL1 cells in absence of 1 uM dexamethasone at 30 uM after 24 hrs by microarray method; format: functional, cell-based; procedure, shortened: as §1
CUTLL1 [16] = assay: Effect on DDIT4 gene expression in human CUTLL1 cells in absence of 1 uM dexamethasone at 30 uM after 24 hrs by microarray method; format: functional, cell-based; procedure, shortened: as §1
CUTLL1 [17] = assay: Growth inhibition of human CUTLL1 cells at 50 uM in presence of erastin after 48 hrs by alamar blue assay; format: functional, cell-based
CUTLL1 [18] = assay: Growth inhibition of human CUTLL1 cells at 12.5 to 50 uM in presence of 1 uM dexamethasone and 1 uM […] and glucocorticoid receptor antagonist RU486 after 48 hrs by alamar blue assay; format: functional, cell-based
Procedure, shortened: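 CUTLL1 cells treated for 48 h with compound, with or without dexamethasone 1 μM and RU486 1 μM. Growth inhibition read out by alamar blue.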

CUTLL1 [19] = assay: Effect on SMC2 gene expression in human CUTLL1 cells in presence of 1 uM dexamethasone at 30 uM after 24 hrs by microarray method; format: functional, cell-based; procedure, shortened: as §2
CUTLL1 [20] = assay: Effect on E2F7 gene expression in human CUTLL1 cells in presence of 1 uM dexamethasone at 30 uM after 24 hrs by microarray method; format: functional, cell-based; procedure, shortened: as §1
CUTLL1 [21] = assay: Effect on LILRB3 gene expression in human CUTLL1 cells in absence of 1 uM dexamethasone at 30 uM after 24 hrs by microarray method; format: functional, cell-based; procedure, shortened: as §1
CUTLL1 [22] = assay: Effect on CHAF1A gene expression in human CUTLL1 cells in absence of 1 uM dexamethasone at 30 uM after 24 hrs by microarray method; format: functional, cell-based; procedure, shortened: as §1
CUTLL1 [23] = assay: Effect on RPS14 gene expression in human CUTLL1 cells in absence of 1 uM dexamethasone at 30 uM after 24 hrs by microarray method; format: functional, cell-based; procedure, shortened: as §2
CUTLL1 [24] = assay: Effect on GGNBP2 gene expression in human CUTLL1 cells in presence of 1 uM dexamethasone at 30 uM after 24 hrs by microarray method; format: functional, cell-based; procedure, shortened: as §1
CUTLL1 [25] = assay: Effect on LILRB3 gene expression in human CUTLL1 cells in presence of 1 uM dexamethasone at 30 uM after 24 hrs by microarray method; format: functional, cell-based; procedure, shortened: as §1
CUTLL1 [26] = assay: Effect on TSC22D3 gene expression in human CUTLL1 cells in presence of 1 uM dexamethasone at 30 uM after 24 hrs by microarray method; format: functional, cell-based; procedure, shortened: as §2
CUTLL1 [27] = assay: Effect on GINS2 gene expression in human CUTLL1 cells in presence of 1 uM dexamethasone at 30 uM after 24 hrs by microarray method; format: functional, cell-based; procedure, shortened: as §1
CUTLL1 [28] = assay: Increase in GR expression in human CUTLL1 cells at 25 to 50 uM in presence of 1 uM dexamethasone after 24 hrs by Western blotting method; format: functional, cell-based
Procedure, shortened: (§3)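 CUTLL1 cells exposed to compound (25 or 50 μM) alone, with 1 μM dexamethasone, or with dexamethasone plus 1 μM RU486, for 6 or 24 h. GR measured as protein by Western blot and as transcript by RT-qPCR.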

CUTLL1 [29] = assay: Potentiation of dexamethasone-induced cytotoxicity against human CUTLL1 cells with low GR expression levels at 50 uM after 48 hrs by alamar blue assay; format: functional, cell-based
Procedure, shortened: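 Human CUTLL1 T-ALL cells engineered to express high (overexpressed) or low (knockdown) glucocorticoid receptor levels. Exposed to compound alone or with 1 μM dexamethasone. Alamar blue growth inhibition read after 48 h.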

CUTLL1 [30] = assay: Effect on TK1 gene expression in human CUTLL1 cells in presence of 1 uM dexamethasone at 30 uM after 24 hrs by microarray method; format: functional, cell-based; procedure, shortened: as §2
CUTLL1 [31] = assay: Increase in GR expression in human CUTLL1 cells at 50 uM after 6 hrs by RT-qPCR method; format: functional, cell-based; procedure, shortened: as §3

inhibition [2]: inactive
SMILES: Nc1ncc(-c2ccncc2)c(C2CC2)n1
Activity (CUTLL1 [1]): inactive
Activity (CUTLL1 [3]): inactive
Activity (CUTLL1 [4]): inactive
Activity (CUTLL1 [5]): Active
Activity (CUTLL1 [6]): Active
Activity (CUTLL1 [7]): inactive
Activity (CUTLL1 [8]): Active
Activity (CUTLL1 [9]): inactive
EC50 [10]: 28 µM
Activity (CUTLL1 [11]): Active
Activity (CUTLL1 [12]): inactive
growth inhibition (GI) (CUTLL1 [13]): inactive
Activity (CUTLL1 [14]): Active
Activity (CUTLL1 [15]): inactive
Activity (CUTLL1 [16]): inactive
growth inhibition (GI) (CUTLL1 [17]): inactive
growth inhibition (GI) (CUTLL1 [18]): inactive
Activity (CUTLL1 [19]): Active
Activity (CUTLL1 [20]): Active
Activity (CUTLL1 [21]): inactive
Activity (CUTLL1 [22]): inactive
Activity (CUTLL1 [23]): inactive
Activity (CUTLL1 [24]): Active
Activity (CUTLL1 [25]): Active
Activity (CUTLL1 [26]): Active
Activity (CUTLL1 [27]): Active
Activity (CUTLL1 [28]): Active
Activity (CUTLL1 [29]): Active
Activity (CUTLL1 [30]): Active
Activity (CUTLL1 [31]): inactive
